hiPSC survival: enhancers of human iPSC single-cell survival; hiPSC single-cell survival, ATPlite luminescence; 100% = ROCK inhibitor wells, 0% = DMSO; survival enhancement, % at 20 µM; 360,000 tested, 0.044% active; AID 602274; in the data active = survival enhancement above about 18%;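 also: cells exposed to compounds for 16 hours before the ATP read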
HKDC1 inh: blocks human hexokinase HKDC1 activity; 340,000 tested, 0.16% active; Q2TB90; recombinant HKDC1, G6PDH/diaphorase resazurin coupled fluorescence; AID 493160; inhibition, % at 20 µM;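 active = inhibition above about 35% when tested at 20 µM, limit read from the data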;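 also: plate controls were DMSO wells with enzyme for no effect and DMSO wells lacking enzyme for full effect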
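Incubation: 90 min at room temperature in dark / Material: recombinant HKDC1 (HK5) hexokinase enzyme, produced in-house / Quantity: enzyme 5 µg/mL final / Compound: one dose of 20 µM, 1% DMSO / Reagent: glucose and ATP substrates / Buffer or medium: Tris pH 8.0 buffer with MgCl2, Tween-20, BSA, BME / Technique: resorufin fluorescence at 613 nm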
APOBEC3A inh: human APOBEC3A DNA deaminase inhibition; inhibition, % at 20 µM; 330,000 tested, 0.41% active; P31941; AID 493011; recombinant A3A, FAM/TAMRA ssDNA deamination fluorescence;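 active = at least 40% inhibition at 20 µM here, with at most 30% in a related deaminase screen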;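 also: plate controls were A3A with DMSO for no effect and wells lacking A3A enzyme for full effect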
Target sequence (P31941 whole entry, looked up): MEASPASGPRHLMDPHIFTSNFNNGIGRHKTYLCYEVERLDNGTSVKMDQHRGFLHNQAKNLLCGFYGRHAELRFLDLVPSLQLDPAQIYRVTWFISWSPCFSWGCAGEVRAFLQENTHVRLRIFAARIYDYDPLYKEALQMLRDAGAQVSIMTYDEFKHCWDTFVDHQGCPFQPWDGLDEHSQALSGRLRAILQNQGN
PfGluPho inh: PfG6PD (Plasmodium falciparum) enzyme inhibition; PfGluPho enzyme, NADPH resazurin-diaphorase fluorescence; inhibition, % at 20 µM; 350,000 tested, 0.78% active; AID 504690;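 active = inhibition reaching at least a set limit at 20 µM in the primary screen, cut at about 59% in these data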;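 also: 0% = DMSO wells with substrate and 100% = DMSO wells lacking glucose-6-phosphate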
A3G deaminase: blocks human APOBEC3G single-stranded DNA deamination; recombinant A3G, ssDNA deamination FAM/TAMRA fluorescence; inhibition, % at 20 µM; 330,000 tested, 0.28% active;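 active = inhibition of at least 40% at 20 µM, with no more than 30% in the related APOBEC3A deaminase screen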;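 also: plate controls were DMSO wells with A3G for no effect and wells lacking A3G enzyme for full effect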
Target sequence (Q9HC16 whole entry, looked up): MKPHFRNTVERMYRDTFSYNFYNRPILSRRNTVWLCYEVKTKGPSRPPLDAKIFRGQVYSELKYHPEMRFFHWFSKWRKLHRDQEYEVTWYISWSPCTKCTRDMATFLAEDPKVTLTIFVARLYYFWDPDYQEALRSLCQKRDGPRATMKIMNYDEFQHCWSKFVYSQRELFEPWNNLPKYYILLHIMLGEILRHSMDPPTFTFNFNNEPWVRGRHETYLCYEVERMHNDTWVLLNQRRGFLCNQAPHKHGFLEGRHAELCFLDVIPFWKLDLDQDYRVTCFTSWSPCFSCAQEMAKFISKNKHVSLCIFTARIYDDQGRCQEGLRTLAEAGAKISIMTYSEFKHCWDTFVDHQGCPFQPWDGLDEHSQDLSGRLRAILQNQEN
HKDC1 act conf2: HKDC1 (human) activation, single-dose confirmed; recombinant HKDC1, G6PDH/diaphorase resazurin fluorescence; active compounds read low; 740 tested, 14% active; inhibition, % at 20 µM; shares compounds with HKDC1 inh; AID 504708;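 active = inhibition at or below a set negative limit, negative inhibition meaning the enzyme was activated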
PfGluPho conf: confirmation of Plasmodium falciparum G6PD inhibitors | shares compounds with PfGluPho inh | inhibition, % at 20 µM | 2,400 tested, 34% active | recombinant PfGluPho, NADPH-diaphorase-resazurin fluorescence;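 active = inhibition of at least 50% at 20 µM in any single replicate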;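 also: 0% = DMSO with substrate and 100% = DMSO lacking glucose-6-phosphate substrate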
Diaph ctr 10uM: counter-screen for P. falciparum G6PD inhibitors: diaphorase inhibitors, oxidizers; inhibition, % at 20 µM; shares compounds with PfGluPho inh; 820 tested, 39% active; AID 504862; diaphorase-coupled resazurin reduction, fluorescence, NADPH 10 uM;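 active = average inhibition reaching 50% or more with the compound at 20 µM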;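 also: resorufin red fluorescence formed as diaphorase reduces resazurin using NADPH; 0% = DMSO with enzyme and 100% = DMSO without enzyme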
Diaphorase 30uM: inhibits diaphorase or oxidizes, flagging false PfG6PD hits; 820 tested, 29% active; shares compounds with PfGluPho inh; inhibition, % at 20 µM; Diaphorase/resazurin coupled assay, resorufin fluorescence, 30 uM NADPH;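 active = inhibition averaging 50% or more, tested at 20 µM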;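 also: 0% = DMSO with enzyme and 100% = DMSO wells lacking diaphorase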
* = called active by the depositor; . = no result shown. Compounds with a hit are over-represented: about 1.4% of the library has one in this group of screens.

SMILES	hiPSC survival	HKDC1 inh	APOBEC3A inh	PfGluPho inh	A3G deaminase	PfGluPho conf	others
CC(=O)OC1N=C(c2ccc(Cl)cc2)c2cc(Br)ccc2NC1=O (stereo not drawn)	0	6	-5	78*	-5	47
O=[As](O)(O)c1ccc(N=Nc2ccc(O)cc2)cc1	-1	1	.	-11	.	.
CCOP(=S)(OCC)Oc1cc(C)oc(=O)c1Cl	0	-6	2	63*	7	17
CCC(c1nnnn1Cc1ccccc1)N1CCC(n2c(=O)[nH]c3ccccc32)CC1 (stereo not drawn)	0	.	.	.	.	.
COC(=O)C1=C(c2ccc(Cl)c(C(F)(F)F)c2)C[C@@H]2CC[C@H]1N2C(=O)N1CCC(C)CC1	-3	3	-2	10	-1	.
Cc1ccc(-c2nc(N3CCOCC3)s[n+]2-c2ccccc2)cc1	1	-14	.	60*	.	77*	Diaph ctr 10uM=-33;Diaphorase 30uM=-25
C=CCN1CCc2cccc3c2[C@H]1Cc1ccc(O)c(O)c1-3	0	7	-12	81*	19	84*	Diaph ctr 10uM=23;Diaphorase 30uM=14
COc1cccc(-n2c(/C=C/c3ccc(O)c(O)c3)nc3ccccc3c2=O)c1	-1	-8	5	64*	-4	6
Cc1ccccc1CN1Cc2cnnn2-c2ccccc2C1C#N (stereo not drawn)	2	9	.	8	.	.
Brc1ccc(C2N3CCCN23)cc1 (stereo not drawn)	11	-79	2	-6	-6	.	HKDC1 act conf2=-23
O=C1C(Cl)=CC(=Nc2ccc(O)cc2)C=C1Cl	0	14	11	116*	18	111*	Diaph ctr 10uM=93*;Diaphorase 30uM=81*
C=CCN1CC[C@]23c4c5ccc(O)c4O[C@H]2C(=O)CC[C@@]3(O)[C@H]1C5	2	1	3	12	-2	.
NC(Cc1cc(O)c(O)cc1O)C(=O)O (stereo not drawn)	.	.	101	.	84	.
CN(C)c1nc(-c2ccccc2)[n+](C)s1	2	-5	-3	54	-8	.
O=C(OCC(=O)c1ccc([N+](=O)[O-])cc1)/C(=C\c1ccc(Cl)cc1)NC(=O)c1ccccc1	2	-8	-3	44	3	69*	Diaph ctr 10uM=-3;Diaphorase 30uM=-12
COc1cccc(N2C(=O)NC(=O)/C(=C/c3ccc([N+](=O)[O-])s3)C2=O)c1	0	2	16	83*	19	43
COc1ccc(CN(CCc2c[nH]c3ccccc23)Cc2ccc(OC)cc2)cc1	1	6	.	19	.	.
C[C@]12CC[C@@H](O)CC1=CCC1C2CC[C@@]2(C)C1CC[C@@H]2O (stereo partly drawn)	-1	.	.	-15	.	.
COc1cc2c(cc1OC)-c1c(OC)c(OC)cc3c1C(C2)N(C)CC3 (stereo not drawn)	0	21	3	68*	-3	41
Cc1ccc(/C=C2\C(=O)NC(=S)N(c3ccccc3F)C2=O)s1	-1	16	.	66*	.	56*	Diaph ctr 10uM=-28;Diaphorase 30uM=-19
Oc1ccc2c3c1O[C@H]1[C@@H](O)CC[C@@]4(O)[C@@H](C2)N(CC2CCC2)CC[C@]314	0	-2	-1	0	-7	.
NCCc1cc(O)c(O)cc1O	-2	15	.	94*	.	68*	Diaph ctr 10uM=53*;Diaphorase 30uM=47
COc1ccc(CN2C(=O)NC(=O)/C(=C\c3cc(OC)c(OC)c(OC)c3)C2=O)cc1	-1	-8	0	-2	-4	.
Cc1ccc(C2N3CCCN23)cc1 (stereo not drawn)	0	1	0	20	-4	.
O=C1NC(=S)NC(=O)C1=Cc1ccc2c(c1)CCN2CCCCl	0	59*	98	13	93	.	HKDC1 act conf2=10
SMILES	hiPSC survival	HKDC1 inh	APOBEC3A inh	PfGluPho inh	A3G deaminase	PfGluPho conf	others
C[C@@H]1CN([C@H](C)CO)C(=O)CCCn2cc(nn2)CO[C@H]1CN(C)C(=O)Oc1ccc2ccccc2c1	-3	.	.	-10	.	.
CC(C)N1CCN(c2ccc(O)cc2)CC1	0	10	.	72*	.	29
CCN1C(=O)NC(=O)/C(=C/c2cc(C)n(-c3sc(C)c(C)c3C#N)c2C)C1=O	2	7	-1	11	-7	.
CCn1nc(/C=C/c2ccccc2)nc2c(=O)n(C)c(=O)nc1-2	-1	3	-3	102*	-8	76*	Diaph ctr 10uM=93*;Diaphorase 30uM=98*
CC1=C[C@@H]2c3cccc4[nH]cc(c34)C[C@H]2N(C)C1	2	8	16	59*	32	-34
Cc1cccc(N=C2c3cc([N+](=O)[O-])ccc3-c3c2cc([N+](=O)[O-])cc3[N+](=O)[O-])c1	-1	28	.	74*	.	18
CCN(CC)c1ccc(/C=C2/C(=O)NC(=O)N(Cc3ccco3)C2=O)cc1	1	2	65	20	36	.
Cc1ccccc1NC(=O)N1Cc2ccccc2-n2nncc2C1	3	.	.	16	.	.
COc1ccc(N2C(=O)/C(=C/C=C/c3ccccc3[N+](=O)[O-])C(=O)NC2=S)cc1	.	13	-1	61*	0	30

Source: PubChem BioAssay
